Data from ChEMBL document CHEMBL1932971, “Synthesis of uriedo and thiouriedo derivatives of peptide conjugated heterocycles - A new class of promising antimicrobials” (2012).
Numbered stars: 1 amine (or outer) side, 2 acyl side, 3 side chain; on linkers, the order of the positions; unused ones are H or OH. Peptide text beside a SMILES is read from it. * marks the point of attachment. Piperazinyl(4-(2,3-Cl2Ph)) = Clc1cccc(N2CCN(*)CC2)c1Cl; Thiocarbamoyl(N-4-ClPh) = S=C(Nc1ccc(Cl)cc1)*; Thiocarbamoyl(4-MeOPh) = COc1ccc(NC(=S)*)cc1; NH(4-MeO-phenyl) = COc1ccc(N*)cc1; NH(4-Cl-phenyl) = Clc1ccc(N*)cc1; X1 = Fc1ccc2c(C3CCN(*)CC3)noc2c1; CO = O=C([*:1])[*:2]

How the values were obtained:
Type in all cases: functional
Conditions in all cases: read-out: DIZ
Aspergillus flavus = assay: Antifungal activity against Aspergillus flavus at 30 ug/ml after 72 hrs by agar well diffusion method
In short: (§1)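 Fungal well diffusion. Inocula were subcultured in nutrient broth for one day, then spread on solidified medium. Compounds were made as a 1 mg/mL DMSO stock and diluted to 30 µg/mL final. Each 6 mm well got 0.1 mL. Controls were bavistin (reference) and DMSO (negative). Plates stood for 3 days at room temperature. Inhibition zone was measured in mm as the mean of three determinations.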

Escherichia coli = assay: Antibacterial activity against Escherichia coli at 30 ug/ml after 24 hrs by agar well diffusion method
In short: (§2)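 Agar well diffusion. Inocula were grown in nutrient broth at 37 °C for 24 h, then subcultured in nutrient broth at room temperature. Compounds were made as a 1 mg/mL DMSO stock and diluted to 30 µg/mL final. Nutrient agar plates were spread-inoculated and 6 mm wells each got 0.1 mL. Controls were amoxicillin (reference) and DMSO (negative). Incubation was 24 h at 37 °C. Inhibition zone was measured in mm as the mean of three determinations.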

Klebsiella pneumoniae = assay: Antibacterial activity against Klebsiella pneumoniae at 30 ug/ml after 24 hrs by agar well diffusion method; in short: as §2
Aspergillus niger = assay: Antifungal activity against Aspergillus niger at 30 ug/ml after 72 hrs by agar well diffusion method; in short: as §1
Staphylococcus aureus = assay: Antibacterial activity against coagulase-positive Staphylococcus aureus at 30 ug/ml after 24 hrs by agar well diffusion method; in short: as §2
Xanthomonas oryzae = assay: Antibacterial activity against Xanthomonas oryzae at 30 ug/ml after 24 hrs by agar well diffusion method
Fusarium oxysporum = assay: Antifungal activity against Fusarium oxysporum at 30 ug/ml after 72 hrs by agar well diffusion method; in short: as §1

Row | Compound | zone of inhibition at 30 µg/mL (Aspergillus flavus) | zone of inhibition at 30 µg/mL (Escherichia coli) | zone of inhibition at 30 µg/mL (Klebsiella pneumoniae) | zone of inhibition at 30 µg/mL (Aspergillus niger) | zone of inhibition at 30 µg/mL (Staphylococcus aureus) | zone of inhibition at 30 µg/mL (Xanthomonas oryzae) | zone of inhibition at 30 µg/mL (Fusarium oxysporum)
1 | COc1ccc(NC(=S)NCC(=O)N[C@@H](Cc2ccccc2)C(=O)NCC(=O)N[C@@H](Cc2ccccc2)C(=O)N2CCC[C@H]2C(=O)N2CCC(c3noc4cc(F)ccc34)CC2)cc1 ({Thiocarbamoyl(4-MeOPh)}-GFGFP-X1) | 30 mm | 31 mm | 31 mm | 36 mm | 29 mm | 31 mm | 33 mm
2 | COc1ccc(NC(=S)NCC(=O)N[C@H](C(=O)NCC(=O)N[C@H](C(=O)N2CCC[C@H]2C(=O)N2CCN(c3cccc(Cl)c3Cl)CC2)C(C)C)C(C)C)cc1 ({Thiocarbamoyl(4-MeOPh)}-GVGVP-{Piperazinyl(4-(2,3-Cl2Ph))}) | 23 mm | 27 mm | 22 mm | 29 mm | 22 mm | 26 mm | 24 mm
3 | COc1ccc(NC(=S)NCC(=O)N[C@@H](Cc2ccccc2)C(=O)NCC(=O)N[C@@H](Cc2ccccc2)C(=O)N2CCC[C@H]2C(=O)N2CCN(c3cccc(Cl)c3Cl)CC2)cc1 ({Thiocarbamoyl(4-MeOPh)}-GFGFP-{Piperazinyl(4-(2,3-Cl2Ph))}) | 28 mm | 29 mm | 29 mm | 32 mm | 26 mm | 28 mm | 29 mm
4 | CC[C@H](C)[C@H](NC(=O)CNC(=O)CNC(=S)Nc1ccc(Cl)cc1)C(=O)N1CCC[C@H]1C(=O)N1CCN(c2cccc(Cl)c2Cl)CC1 ({Thiocarbamoyl(N-4-ClPh)}-GGIP-{Piperazinyl(4-(2,3-Cl2Ph))}) | 26 mm | 27 mm | 20 mm | 28 mm | 22 mm | 24 mm | 28 mm
5 | COc1ccc(NC(=S)NCC(=O)NCC(=O)N[C@@H](Cc2ccccc2)C(=O)N2CCC[C@H]2C(=O)N2CCC(c3noc4cc(F)ccc34)CC2)cc1 ({Thiocarbamoyl(4-MeOPh)}-GGFP-X1) | 23 mm | 24 mm | 21 mm | 28 mm | 19 mm | 22 mm | 25 mm
6 | CC[C@H](C)[C@H](NC(=O)CNC(=O)CNC(=O)Nc1ccc(Cl)cc1)C(=O)N1CCC[C@H]1C(=O)N1CCC(c2noc3cc(F)ccc23)CC1 ({NH(4-Cl-phenyl)-CO}-GGIP-X1) | 24 mm | 26 mm | 18 mm | 27 mm | 19 mm | 22 mm | 26 mm
7 | COc1ccc(NC(=O)NCC(=O)N[C@H](C(=O)NCC(=O)N[C@H](C(=O)N2CCC[C@H]2C(=O)N2CCC(c3noc4cc(F)ccc34)CC2)C(C)C)C(C)C)cc1 ({NH(4-MeO-phenyl)-CO}-GVGVP-X1) | 27 mm | 26 mm | 27 mm | 30 mm | 23 mm | 33 mm | 27 mm
8 | O=C(CNC(=O)Nc1ccc(Cl)cc1)NCC(=O)N[C@@H](Cc1ccccc1)C(=O)N1CCC[C@H]1C(=O)N1CCN(c2cccc(Cl)c2Cl)CC1 ({NH(4-Cl-phenyl)-CO}-GGFP-{Piperazinyl(4-(2,3-Cl2Ph))}) | 25 mm | 27 mm | 22 mm | 30 mm | 20 mm | 24 mm | 27 mm
